# From ChEMBL document CHEMBL4828761, “Development and crystallography-aided SAR studies of multifunctional BuChE inhibitors and 5-HT6R antagonists with β-amyloid anti-aggregation properties” (Eur J Med Chem, 2021)
# The source made the active and inactive calls. The rule behind the calls is not given here.
# Columns and labels:
# Cholinesterase [1] = molecular target: T1, Cholinesterase (Homo sapiens, UniProt P06276); assay: Inhibition of BuChE in human plasma using BTC as substrate at 10 uM preincubated with enzyme for 5 mins followed by substrate addition for 5 mins by Ellman's method relative to control; type: cell-free; details: time 10.0 min
# In short: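 Human plasma BuChE at 0.384 U/mL final, with DTNB in 0.1 M phosphate buffer pH 8.0. Compound at 10 µM screened, preincubated 5 min at 36 °C.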
# Acetylcholinesterase = Acetylcholinesterase (Electrophorus electricus, UniProt O42275); assay: Inhibition of electric eel AchE using ATC as substrate preincubated with enzyme for 5 mins followed by substrate addition for 5 mins by Ellman's method
# In short: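 Electric eel AChE at 0.384 U/mL final, with DTNB in 0.1 M phosphate pH 8.0. […] ATC solution (0.00375 M) added; A412 after 5 min. Run in triplicate; IC50 by nonlinear regression of residual activity versus concentration.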
# [2] = molecular target: 5-hydroxytryptamine receptor 6 (Homo sapiens, UniProt P50406); assay: Displacement of [3H]LSD from human 5HT6 receptor expressed in CHO-K1 membrane incubated for 60 mins by solid scintillation counting analysis; type: cell membranes
# [3] = molecular target: Amyloid-beta precursor protein (Homo sapiens) (UniProt P05067); assay: Inhibition of amyloid beta (1 to 42) (unknown origin) self aggregation at 10 uM incubated for 24 to 48 hrs by Thioflavin-T based fluorometric assay; details: time lower […], time upper 48.0 hrs
# Cholinesterase [4] = molecular target: Cholinesterase (Equus caballus, UniProt P81908); assay: Inhibition of equine serum BuChE using BTC as substrate preincubated with enzyme for 5 mins followed by substrate addition for 5 mins by Ellman's method; type: cell-free
# Cholinesterase [5] = molecular target: T1, Cholinesterase; assay: Inhibition of BuChE in human plasma using BTC as substrate preincubated with enzyme for 5 mins followed by substrate addition for 5 mins by Ellman's method; type: cell-free
# In short: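 Human plasma BuChE at 0.384 U/mL final, with DTNB in 0.1 M phosphate pH 8.0. […] BTC solution (0.00375 M) added; A412 after 5 min. Run in triplicate; IC50 from nonlinear regression of residual activity versus concentration.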
# [6] = Metabolic stability in mouse liver microsomes assessed as parent compound remaining at 50 microM preincubated for 5 mins followed by incubation with NADPH regenerating system for 120 mins by UPLC-MS analysis; type: ADME, Microsome; details: time 125 min, read-out: Stability
# In short: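 Mouse liver microsomes 1 mg/mL in 0.1 M Tris-HCl pH 7.4 with 50 μM compound, preincubated 5 min at 37 °C, then started with NADPH regeneration system; stopped after 120 min at 37 °C with cold methanol, centrifuged, supernatant analysed by UPLC-MS for remaining parent and metabolites. Verapamil served as reference.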
# [7] = Cytotoxicity against human HepG2 cells assessed as non-toxic concentration incubated for 72 hrs by MTS assay; type: cell-based; details: read-out: MNCC
# In short: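 HepG2 cells grown in MEM with 2 mM glutamine, 1% NEAA, 10% FBS at 37 °C, 5% CO2. Compounds tested in quadruplicate at 0.1, 1, 10 and 100 μM for 72 h; viability read by MTS (CellTiter 96 AQueous) assay. Doxorubicin 1 μM and CCCP 10 μM served as positive controls.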
# [8] = Half life in CD-1 mouse brain at 3 mg/kg, iv measured for 480 mins by LC-ESI-MS/MS analysis; type: ADME, organism-based
# In short: (§1)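 Adult male CD-1 mice (20–25 g), dosed in saline i.v. 3 mg/kg or intragastrically 30 mg/kg; 6 animals per time point. Under i.p. ketamine/xylazine anaesthesia, blood collected after decapitation into heparinized tubes, plasma separated; brain homogenized in pH 7.4 phosphate buffer (1:2.5). Acetonitrile precipitation with internal standard, LC/ESI-MS/MS on C18 with formic acid eluents; non-compartmental parameters.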
# [9] = AUC (0 to t) in CD-1 mouse plasma at 3 mg/kg, iv measured for 480 mins by LC-ESI-MS/MS analysis; type: ADME, organism-based; set-up: dose 3 mg/kg, time 480 min; in short: as §1
# [10] = Ratio of drug level in brain to plasma in CD-1 mouse at 3 mg/kg, iv by LC-ESI-MS/MS analysis; type: ADME, organism-based; details: read-out: BPR; in short: as §1
# [11] = Half life in CD-1 mouse brain at 30 mg/kg, po measured for 480 mins by LC-ESI-MS/MS analysis; type: ADME, organism-based; in short: as §1
# [12] = Tmax in CD-1 mouse brain at 30 mg/kg, po measured for 480 mins by LC-ESI-MS/MS analysis; type: ADME, organism-based; in short: as §1
# [13] = Initial drug concentration in CD-1 mouse brain at 3 mg/kg, iv by LC-ESI-MS/MS analysis; type: ADME, organism-based; in short: as §1
# [14] = MRT in CD-1 mouse brain at 3 mg/kg, iv measured for 480 mins by LC-ESI-MS/MS analysis; type: ADME, organism-based; in short: as §1
# [15] = Half life in CD-1 mouse plasma at 3 mg/kg, iv measured for 480 mins by LC-ESI-MS/MS analysis; type: ADME, organism-based; in short: as §1
# [16] = Oral bioavailability in CD-1 mouse at 30 mg/kg measured for 480 mins by LC-ESI-MS/MS analysis; type: ADME, organism-based; details: in vivo; in short: as §1
# [17] = Cmax in CD-1 mouse plasma at 30 mg/kg, po measured for 480 mins by LC-ESI-MS/MS analysis; type: ADME, organism-based; set-up: route oral, dose 30 mg/kg, time 480 min; in short: as §1
# [18] = AUC (0 to t) in CD-1 mouse brain at 3 mg/kg, iv measured for 480 mins by LC-ESI-MS/MS analysis; type: ADME, organism-based; details: in vivo, 8 h; in short: as §1
# [19] = MRT in CD-1 mouse plasma at 30 mg/kg, po measured for 480 mins by LC-ESI-MS/MS analysis; type: ADME, organism-based; in short: as §1
# [20] = MRT in CD-1 mouse brain at 30 mg/kg, po measured for 480 mins by LC-ESI-MS/MS analysis; type: ADME, organism-based; in short: as §1
# [21] = Apparent oral clearance in CD-1 mouse at 30 mg/kg measured for 480 mins by LC-ESI-MS/MS analysis; type: ADME, organism-based; details: in vivo; in short: as §1
# [22] = Tmax in CD-1 mouse plasma at 30 mg/kg, po measured for 480 mins by LC-ESI-MS/MS analysis; type: ADME, organism-based; in short: as §1
# [23] = Ratio of drug level in brain to plasma in CD-1 mouse at 30 mg/kg, po by LC-ESI-MS/MS analysis; type: ADME, organism-based; details: read-out: BPR; in short: as §1
# [24] = Apparent oral volume of distribution at steady state in CD-1 mouse at 30 mg/kg measured for 480 mins by LC-ESI-MS/MS analysis; type: ADME, organism-based; details: in vivo; in short: as §1
# [25] = AUC (0 to t) in CD-1 mouse plasma at 30 mg/kg, po measured for 480 mins by LC-ESI-MS/MS analysis; type: ADME, organism-based; set-up: time 480 min, dose 30 mg/kg; in short: as §1
# [26] = Cmax in CD-1 mouse brain at 30 mg/kg, po measured for 480 mins by LC-ESI-MS/MS analysis; type: ADME, organism-based; set-up: route oral, dose 30 mg/kg, time 480 min; in short: as §1
# [27] = AUC (0 to t) in CD-1 mouse brain at 30 mg/kg, po measured for 480 mins by LC-ESI-MS/MS analysis; type: ADME, organism-based; details: in vivo, 8 h; in short: as §1
# [28] = Half life in CD-1 mouse plasma at 30 mg/kg, po measured for 480 mins by LC-ESI-MS/MS analysis; type: ADME, organism-based; in short: as §1
# [29] = Initial plasma concentration in CD-1 mouse at 3 mg/kg, iv by LC-ESI-MS/MS analysis; type: ADME, organism-based; in short: as §1
# [30] = MRT in CD-1 mouse plasma at 3 mg/kg, iv measured for 480 mins by LC-ESI-MS/MS analysis; type: ADME, organism-based; details: in vivo, 8 h; in short: as §1
# [31] = molecular target: Cholinesterase (Equus caballus) (UniProt P81908); assay: Reversible inhibition of equine serum BuChE using BTC as substrate at 10XIC50 preincubated with 100-fold diluted enzyme for 120 mins followed by substrate addition and measured after 5 mins by 100-fold dilution assay; type: cell-free; details: time 125.0 min
# In short: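 Equine BuChE preincubated with inhibitor at 100-fold the final enzyme concentration for 30, 60 or 120 min at 25 °C. Then diluted 100-fold into 0.1 M phosphate pH 8 with DTNB. BTC (0.00375 M) added; A412 read after 5 min. Activity recovery compared with enzyme/vehicle blanks; two independent experiments, each in quadruplicate.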
# [32] = molecular target: Amyloid-beta precursor protein (Homo sapiens) (UniProt P05067); assay: Inhibition of self-induced aggregation of amyloid beta (1 to 42) (unknown origin) expressed in Escherichia coli BL21(DE3) at 10 uM incubated for 60 mins by fluorescence based analysis
# T1 sequence (P06276 whole entry): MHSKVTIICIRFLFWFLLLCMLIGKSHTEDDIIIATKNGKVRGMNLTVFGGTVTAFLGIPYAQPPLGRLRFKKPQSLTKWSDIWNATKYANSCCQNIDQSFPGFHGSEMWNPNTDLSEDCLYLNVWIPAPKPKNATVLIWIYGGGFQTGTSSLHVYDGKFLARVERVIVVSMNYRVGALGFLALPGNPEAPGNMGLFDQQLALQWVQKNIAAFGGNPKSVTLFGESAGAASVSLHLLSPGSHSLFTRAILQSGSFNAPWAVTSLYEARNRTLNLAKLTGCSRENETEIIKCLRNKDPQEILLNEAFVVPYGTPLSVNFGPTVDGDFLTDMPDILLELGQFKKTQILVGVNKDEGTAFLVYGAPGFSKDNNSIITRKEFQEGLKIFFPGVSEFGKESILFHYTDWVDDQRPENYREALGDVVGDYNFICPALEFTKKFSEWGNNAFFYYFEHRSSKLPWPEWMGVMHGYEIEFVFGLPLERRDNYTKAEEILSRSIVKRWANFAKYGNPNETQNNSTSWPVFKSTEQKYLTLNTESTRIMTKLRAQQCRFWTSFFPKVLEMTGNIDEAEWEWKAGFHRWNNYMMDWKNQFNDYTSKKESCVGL
# Chain of 5-hydroxytryptamine receptor 6 (P50406 whole entry): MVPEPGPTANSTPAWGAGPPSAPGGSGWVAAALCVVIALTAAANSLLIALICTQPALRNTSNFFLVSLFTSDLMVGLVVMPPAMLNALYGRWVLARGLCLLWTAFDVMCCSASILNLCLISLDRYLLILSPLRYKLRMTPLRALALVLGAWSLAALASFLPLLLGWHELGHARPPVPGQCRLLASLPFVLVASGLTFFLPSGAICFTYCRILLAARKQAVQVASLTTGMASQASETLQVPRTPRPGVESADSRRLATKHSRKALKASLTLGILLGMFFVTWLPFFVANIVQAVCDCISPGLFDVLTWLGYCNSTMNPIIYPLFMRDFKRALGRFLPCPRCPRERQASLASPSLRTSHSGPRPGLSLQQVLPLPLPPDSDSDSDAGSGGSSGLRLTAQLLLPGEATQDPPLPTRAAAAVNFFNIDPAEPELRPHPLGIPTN
# Chain of Amyloid-beta precursor protein (Homo sapiens) (P05067 whole entry): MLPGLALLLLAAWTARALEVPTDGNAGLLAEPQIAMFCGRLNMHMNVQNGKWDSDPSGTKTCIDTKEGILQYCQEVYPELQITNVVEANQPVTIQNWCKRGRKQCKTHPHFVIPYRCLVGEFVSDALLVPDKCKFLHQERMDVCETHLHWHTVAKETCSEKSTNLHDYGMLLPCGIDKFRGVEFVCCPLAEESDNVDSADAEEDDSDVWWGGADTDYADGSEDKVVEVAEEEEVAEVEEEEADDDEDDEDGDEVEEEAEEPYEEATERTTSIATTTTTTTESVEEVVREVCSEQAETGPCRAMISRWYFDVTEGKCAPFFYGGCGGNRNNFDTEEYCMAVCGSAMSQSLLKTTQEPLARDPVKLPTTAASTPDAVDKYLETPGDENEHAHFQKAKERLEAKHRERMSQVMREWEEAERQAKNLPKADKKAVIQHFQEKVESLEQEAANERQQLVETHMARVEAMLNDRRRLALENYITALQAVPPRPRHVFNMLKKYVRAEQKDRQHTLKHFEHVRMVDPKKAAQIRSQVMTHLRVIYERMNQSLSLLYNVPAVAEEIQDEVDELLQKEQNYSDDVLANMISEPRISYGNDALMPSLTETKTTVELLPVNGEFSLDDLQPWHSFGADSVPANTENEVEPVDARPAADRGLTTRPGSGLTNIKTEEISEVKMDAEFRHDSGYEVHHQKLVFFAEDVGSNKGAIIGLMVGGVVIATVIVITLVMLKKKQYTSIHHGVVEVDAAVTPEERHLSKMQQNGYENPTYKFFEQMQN
# Chain of Acetylcholinesterase (O42275 whole entry): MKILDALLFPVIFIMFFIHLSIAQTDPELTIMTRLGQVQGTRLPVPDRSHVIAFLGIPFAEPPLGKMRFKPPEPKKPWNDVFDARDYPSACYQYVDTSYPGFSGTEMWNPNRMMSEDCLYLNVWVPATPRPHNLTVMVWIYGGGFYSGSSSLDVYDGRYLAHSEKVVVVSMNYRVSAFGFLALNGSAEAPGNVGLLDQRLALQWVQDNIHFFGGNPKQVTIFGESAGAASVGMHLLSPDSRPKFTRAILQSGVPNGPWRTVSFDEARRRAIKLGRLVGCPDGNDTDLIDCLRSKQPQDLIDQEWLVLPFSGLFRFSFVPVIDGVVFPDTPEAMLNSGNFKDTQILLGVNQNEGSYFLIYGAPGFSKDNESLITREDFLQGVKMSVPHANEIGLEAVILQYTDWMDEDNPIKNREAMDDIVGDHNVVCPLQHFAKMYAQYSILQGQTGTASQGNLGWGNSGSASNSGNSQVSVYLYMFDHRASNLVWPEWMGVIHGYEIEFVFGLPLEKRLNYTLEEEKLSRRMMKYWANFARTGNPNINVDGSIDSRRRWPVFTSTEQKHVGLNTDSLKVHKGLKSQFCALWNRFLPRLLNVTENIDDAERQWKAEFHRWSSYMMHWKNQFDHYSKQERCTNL
# Chain of Cholinesterase (Equus caballus, UniProt P81908) (P81908 whole entry): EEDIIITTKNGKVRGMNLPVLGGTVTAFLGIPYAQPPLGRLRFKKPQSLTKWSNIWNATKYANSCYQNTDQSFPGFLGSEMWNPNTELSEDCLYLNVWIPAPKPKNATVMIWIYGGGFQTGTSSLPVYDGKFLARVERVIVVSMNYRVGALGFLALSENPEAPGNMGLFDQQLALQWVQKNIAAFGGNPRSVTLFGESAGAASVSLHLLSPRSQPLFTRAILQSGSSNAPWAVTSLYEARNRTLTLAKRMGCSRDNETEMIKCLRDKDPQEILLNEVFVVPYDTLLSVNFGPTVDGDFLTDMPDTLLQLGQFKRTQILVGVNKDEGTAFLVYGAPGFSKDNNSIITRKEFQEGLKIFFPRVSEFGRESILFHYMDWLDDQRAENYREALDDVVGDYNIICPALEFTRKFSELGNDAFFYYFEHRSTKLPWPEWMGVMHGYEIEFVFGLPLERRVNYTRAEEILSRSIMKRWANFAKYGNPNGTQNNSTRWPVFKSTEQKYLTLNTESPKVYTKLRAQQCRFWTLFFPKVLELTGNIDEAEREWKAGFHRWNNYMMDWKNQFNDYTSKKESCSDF
# Chain of Cholinesterase (Equus caballus) (P81908 whole entry): as above
smiles,measurement,setting,value
O=C1Cc2c(OCCNCc3ccccc3)cccc2N1Cc1ccccc1,inhibition,Cholinesterase [1],< 50%
same,IC50,Acetylcholinesterase,1710 nM
same,Ki,[2],55 nM
same,inhibition,[3],42.4%
same,IC50,Cholinesterase [4],4430 nM
O=S(=O)(c1ccccc1)n1ccc2c(OCCNCc3ccccc3)cccc21,IC50,Cholinesterase [5],1610 nM
same,"remaining at 2 h, 50 µM",[6],57%
same,IC50,Cholinesterase [4],473 nM
same,MNTC at 72 h,[7],≤ 10000 nM
O=S(=O)(c1ccccc1)n1ccc2c(OCCNCC3CCCCC3)cccc21,half-life,[8],2.97 h
same,AUC(0-t) at 8 h,[9],627 ng·h/mL
same,Kp,[10],3.33
same,half-life,[11],3 h
same,IC50,Cholinesterase [5],551 nM
same,Tmax,[12],1 h
same,C0,[13],404 ng/mL
same,MRT,[14],2.83 h
same,half-life,[15],5.53 h
same,bioavailability,[16],28.7%
same,Cmax,[17],532 ng/mL
same,AUCt,[18],125194 ng·min/g
same,MRT,[19],3.24 h
same,MRT,[20],3.24 h
same,"remaining at 2 h, 50 µM",[6],59%
same,CL/F,[21],189 mL/min/kg
same,Tmax,[22],1 h
same,Kp,[23],6.79
same,Vd/F,[24],81.4 L/kg
same,IC50,Cholinesterase [4],89.9 nM
same,AUC(0-t) at 8 h,[25],1800 ng·h/mL
same,Cmax,[26],2800 ng/mL
same,AUCt,[27],734469 ng·min/g
same,half-life,[28],4.97 h
same,C0,[29],176 ng/mL
same,MRT,[30],3.18 h
same,MNTC at 72 h,[7],≤ 1000 nM
CC(C)(C)OC(=O)N1CCCC(CNCCOc2cccc3c2ccn3S(=O)(=O)c2ccccc2)C1 (stereo not drawn),IC50,Cholinesterase [5],206 nM
same,"remaining at 2 h, 50 µM",[6],0%
same,IC50,Cholinesterase [4],125 nM
same,MNTC at 72 h,[7],≤ 1000 nM
CC(C)(C)OC(=O)N1CCCC(CNCCOc2cccc3c2ccn3Cc2ccccc2)C1 (stereo not drawn),inhibition,Cholinesterase [1],> 50%
same,IC50,Cholinesterase [5],115 nM
same,Ki,[2],369 nM
same,inhibition,[3],79.4%
same,IC50,Cholinesterase [4],11 nM
same,inhibition,[31],Active
Cc1cccc(CNCCOc2cccc3c2CC(=O)N3Cc2ccccc2)c1,inhibition,Cholinesterase [1],< 50%
same,IC50,Acetylcholinesterase,1280 nM
same,Ki,[2],53 nM
same,inhibition,[3],58.5%
same,IC50,Cholinesterase [4],1850 nM
CC(C)(C)OC(=O)N1CCCC(CNCCOc2cccc3c2CCN3Cc2ccccc2)C1 (stereo not drawn),inhibition,Cholinesterase [1],> 50%
same,IC50,Cholinesterase [5],175 nM
same,Ki,[2],1080 nM
same,inhibition,[3],79.7%
same,IC50,Cholinesterase [4],25.7 nM
same,inhibition,[31],Active
Cc1cccc(CNCCOc2cccc3c2[nH]c(=O)n3Cc2ccccc2)c1,inhibition,Cholinesterase [1],< 50%
same,IC50,Acetylcholinesterase,1800 nM
same,Ki,[2],207 nM
same,inhibition,[3],64.3%
same,IC50,Cholinesterase [4],1500 nM
O=S(=O)(c1ccccc1)n1ccc2c(N3CCN(CCCCCCNc4c5c(nc6ccccc46)CCCC5)CC3)cccc21,inhibition,[32],30%
O=c1[nH]c2c(OCCNCc3ccccc3)cccc2n1Cc1ccccc1,inhibition,Cholinesterase [1],< 50%
same,IC50,Acetylcholinesterase,1080 nM
same,Ki,[2],144 nM
same,inhibition,[3],32.9%
same,IC50,Cholinesterase [4],1840 nM
